Test results as given in ChEMBL document CHEMBL3392958, “Evaluation of two novel antioxidants with differential effects on curcumin-induced apoptosis in C2 skeletal myoblasts; involvement of JNKs” (Bioorg Med Chem, 2015).
Activity calls are given as the source filed them. The calls are words filed in the database; no cut-off is given here.

Experiments:
[1] = Antioxidant activity assessed as DPPH free radical scavenging activity after 30 mins by spectrophotometry; assay type: physicochemical
Summary of the method: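 DPPH radical (final 400 µM, in ethanol) mixed with test compound at 25–400 µM at room temperature; absorbance at 517 nm recorded at intervals over 90 min; % reducing capacity taken at 30 min, IC50 from this; means ± sem of at least two independent experiments.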

[2] = Cytoprotective activity against H2O2-induced cytotoxicity in mouse C2 cells assessed as cell viability at 1 uM after 24 hrs by MTT assay (reference value: 83.1 +/- 3.5%); assay type: functional; settings: C2, 24 h, read-out: Activity
[3] = Cytoprotective activity against H2O2-induced cytotoxicity in mouse C2 cells assessed as cell viability at 15 uM after 24 hrs by MTT assay (reference value: 83.1 +/- 3.5%); assay type: functional; settings: C2, 24 h, read-out: Activity
[4] = Cytoprotective activity against H2O2-induced cytotoxicity in mouse C2 cells assessed as cell viability at 30 uM after 24 hrs by MTT assay (reference value: 83.1 +/- 3.5%); assay type: functional; settings: C2, 24 h, read-out: Activity
[5] = Cytoprotective activity against H2O2-induced cytotoxicity in mouse C2 cells assessed as cell viability at 50 uM after 24 hrs by MTT assay (reference value: 83.1 +/- 3.5%); assay type: functional; settings: C2, 24 h, read-out: Activity
C2 [6] = test: Inhibition of H2O2-induced ERK phosphorylation in mouse C2 cells at 30 uM pre-incubated for 30 mins before H2O2 exposure for 15 mins by SDS-PAGE and immunoblotting method; assay type: cell-based
Summary of the method: (§1)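 C2 myoblasts pre-incubated 30 min with compound, then 1 mM H2O2 for 15 min. Lysates in buffer G (30 µg) run on SDS–PAGE and immunoblotted for phospho-ERKs or phospho-JNKs, actin as loading control; ECL, densitometry; means ± sem, ≥3 experiments; one-way ANOVA with Bonferroni post-test.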

C2 [7] = test: Inhibition of H2O2-induced JNK phosphorylation in mouse C2 cells at 30 uM pre-incubated for 30 mins before H2O2 exposure for 15 mins by SDS-PAGE and immunoblotting method; assay type: cell-based; summary of the method: as §1
C2 [8] = test: Inhibition of curcumin-induced ERK phosphorylation in mouse C2 cells at 30 uM pre-incubated for 30 mins before curcumin exposure for 15 mins by SDS-PAGE and immunoblotting method; assay type: cell-based
Summary of the method: (§2)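 Cells pre-treated 30 min with compound, then 50 µM curcumin for 15 min; whole-cell extracts (buffer G, 30 µg) immunoblotted for phospho-ERKs, actin loading control, ECL and densitometry; means ± sem of ≥3 experiments, one-way ANOVA/Bonferroni.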

C2 [9] = test: Inhibition of curcumin-induced JNK in mouse C2 cells assessed as reduction in c-Jun phosphorylation at 30 uM pre-incubated for 30 mins before curcumin exposure for 4 hrs by Western blotting method; assay type: cell-based
Summary of the method: (§3)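 After 30 min pre-incubation with compound and 4 h 50 µM curcumin, nuclear extracts prepared by subcellular fractionation (25 µg) immunoblotted for phospho-c-Jun, with total c-Jun as loading control; densitometry, means ± sem of ≥3 experiments, one-way ANOVA/Bonferroni.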

C2 [10] = test: Inhibition of curcumin-induced apoptosis in mouse C2 cells assessed as reduction in PARP cleavage at 30 uM pre-incubated for 30 mins before curcumin exposure for 4 hrs by SDS-PAGE and immunoblotting method; assay type: functional, cell-based
Summary of the method: (§4)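 C2 cells pre-incubated 30 min with compound, then 50 µM curcumin for 4 h; buffer G lysates (30 µg) immunoblotted with antibody detecting full-length PARP and the 89 kDa fragment, actin loading control; densitometry, means ± sem of ≥3 experiments, one-way ANOVA with Bonferroni.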

[11] = Effect on PARP protein level in mouse C2 cells at 30 uM incubated for 30 mins by SDS-PAGE and immunoblotting method; assay type: cell-based; settings: c2, 0.5 h
[12] = Cytotoxic activity against mouse C2 cells assessed as cell viability at 30 uM after 24 hrs by MTT assay (reference value: 100%); assay type: cell-based; settings: read-out: Activity
Summary of the method: (§5)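 Serum-deprived C2 myoblasts (≥3 h, 70% confluence) incubated with compound alone (DMSO vehicle) for 24 h; MTT read at 540 nm after lysis in 0.1 M HCl/isopropanol, expressed as % of untreated control; means ± sem of ≥3 independent experiments.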

[13] = Cytoprotective activity against curcumin-induced cytotoxicity in mouse C2 cells assessed as cell viability at 30 uM after 24 hrs by MTT assay (reference value: 83.8 +/- 0.4%); assay type: functional; settings: C2, 24 h, read-out: Activity
C2 [14] = test: Inhibition of curcumin-induced JNK phosphorylation in mouse C2 cells at 30 uM pre-incubated for 30 mins before curcumin exposure for 2 hrs by SDS-PAGE and immunoblotting method
[15] = Cytotoxic activity against mouse C2 cells assessed as cell viability at 50 uM after 24 hrs by MTT assay (reference value: 100%); assay type: cell-based; settings: read-out: Activity; summary of the method: as §5
C2 [16] = test: Inhibition of H2O2-induced ERK phosphorylation in mouse C2 cells at 15 uM pre-incubated for 30 mins before H2O2 exposure for 15 mins by SDS-PAGE and immunoblotting method; assay type: cell-based; summary of the method: as §1
C2 [17] = test: Inhibition of H2O2-induced JNK phosphorylation in mouse C2 cells at 15 uM pre-incubated for 30 mins before H2O2 exposure for 15 mins by SDS-PAGE and immunoblotting method; assay type: cell-based; summary of the method: as §1
[18] = Cytotoxic activity against mouse C2 cells assessed as cell viability at 15 uM after 24 hrs by MTT assay (reference value: 100%); assay type: cell-based; settings: read-out: Activity; summary of the method: as §5
[19] = Cytoprotective activity against curcumin-induced cytotoxicity in mouse C2 cells assessed as cell viability at 15 uM after 24 hrs by MTT assay (reference value: 83.8 +/- 0.4%); assay type: functional; settings: C2, 24 h, read-out: Activity
C2 [20] = test: Inhibition of curcumin-induced ERK phosphorylation in mouse C2 cells at 15 uM pre-incubated for 30 mins before curcumin exposure for 15 mins by SDS-PAGE and immunoblotting method; assay type: cell-based; summary of the method: as §2
C2 [21] = test: Inhibition of curcumin-induced JNK in mouse C2 cells assessed as reduction in c-Jun phosphorylation at 15 uM pre-incubated for 30 mins before curcumin exposure for 4 hrs by Western blotting method; assay type: cell-based; summary of the method: as §3
C2 [22] = test: Inhibition of curcumin-induced JNK phosphorylation in mouse C2 cells at 15 uM pre-incubated for 30 mins before curcumin exposure for 2 hrs by SDS-PAGE and immunoblotting method
C2 [23] = test: Inhibition of curcumin-induced apoptosis in mouse C2 cells assessed as reduction in PARP cleavage at 2.5 uM pre-incubated for 30 mins before curcumin exposure for 4 hrs by SDS-PAGE and immunoblotting method; assay type: functional, cell-based; summary of the method: as §4
[24] = Effect on PARP protein level in mouse C2 cells at 2.5 uM incubated for 30 mins by SDS-PAGE and immunoblotting method; assay type: cell-based; settings: c2, 0.5 h
C2 [25] = test: Inhibition of curcumin-induced apoptosis in mouse C2 cells assessed as reduction in PARP cleavage at 15 uM pre-incubated for 30 mins before curcumin exposure for 4 hrs by SDS-PAGE and immunoblotting method; assay type: functional, cell-based; summary of the method: as §4
[26] = Effect on PARP protein level in mouse C2 cells at 15 uM incubated for 30 mins by SDS-PAGE and immunoblotting method; assay type: cell-based; settings: c2, 0.5 h

| Structure (SMILES) | IC50 [1] | viability at 1 µM [2] | viability at 15 µM [3] | viability at 30 µM [4] | viability at 50 µM [5] | inhibition (C2 [16]) | inhibition (C2 [17]) | viability at 24 h, 15 µM [18] | viability at 15 µM [19] | inhibition (C2 [20]) | inhibition (C2 [21]) | inhibition (C2 [22]) | also measured |
| --- | --- | --- | --- | --- | --- | --- | --- | --- | --- | --- | --- | --- | --- |
| CN1CC(O)(c2ccc(-c3ccccc3)cc2)Sc2ccccc21 (centres undefined) | 271 µM | 81.6% | 87.1% | 99.1% | 97.6% | – | – | – | – | – | – | – | inhibition (C2 [6]): 55%; inhibition (C2 [7]): 81%; inhibition (C2 [8]): 53%; inhibition (C2 [9]): 40%; inhibition (C2 [10]): Active; Activity [11]: Non-toxic; viability at 24 h, 30 µM [12]: 99.5%; viability at 30 µM [13]: 99.1%; inhibition (C2 [14]): 50% |
| COc1cc(/C=C/C(=O)CC(=O)/C=C/c2ccc(O)c(OC)c2)ccc1O [CURCUMIN] | – | 85.5% | 90.2% | 93.1% | 53.6% | 55% | 81% | – | – | – | – | – | viability at 24 h, 50 µM [15]: 83.8% |
| Oc1ccc(/C=C/c2cc(O)cc(O)c2)cc1 [RESVERATROL] | 96 µM | – | – | – | – | – | – | – | – | – | – | – | – |
| COc1ccc2[nH]cc(CCNC(C)=O)c2c1 [MELATONIN] | – | – | 92.5% | – | – | – | – | 96.9% | 98.5% | 53% | 57% | 50% | – |
| N#C/C(=C1/Nc2ccccc2S1)c1ccnc(NCCc2cccnc2)n1 | – | – | – | – | – | – | – | – | – | – | – | – | inhibition (C2 [23]): Active; Activity [24]: Non-toxic |
| CN1CC(O)(c2ccc(-c3ccccc3)cc2)Oc2ccccc21 (centres undefined) | 119 µM | 84.6% | 97.1% | 76.2% | 71.6% | 55% | 81% | 98.1% | 53.6% | 79% | inactive | inactive | inhibition (C2 [25]): inactive; Activity [26]: Non-toxic |
